# Test results as given in paper PMC5525105 (ACS Chemical Biology, 2017).
# Numbering of substitutions follows the chain as printed.
# B1: rGBA: purified recombinant glucocerebrosidase (imiglucerase) from Genzyme (protein, UniProt P04062 40-536, looked up, variant R495H)
# Lysosomal acid …: ARPCIPKSFGYSSVVCVCNATYCDSFDPPTFPALGTFSRYESTRSGRRMELSMGPIQANHTGTGLLLTLQPEQKFQKVKGFGGAMTDAAALNILALSPPAQNLLLKSYFSEEGIGYNIIRVPMASCDFSIRTYTYADTPDDFQLHNFSLPEEDTKLKIPLIHRALQLAQRPVSLLASPWTSPTWLKTNGAVNGKGSLKGQPGDIYHQTWARYFVKFLDAYAEHKLQFWAVTAENEPSAGLLSGYPFQCLGFTPEHQRDFIARDLGPTLANSTHHNVRLLMLDDQRLLLPHWAKVVLTDPEAAKYVHGIAVHWYLDFLAPAKATLGETHRLFPNTMLFASEACVGSKFWEQSVRLGSWDRGMQYSHSIITNLLYHVVGWTDWNLALNPEGGPNWVRNFVDSPIIVDITKDTFYKQPMFYHLGHFSKFIPEGSQRVGLVASQKNDLDAVALMHPDGSAVVVVLNRSSKDVPLTIKDPAVGFLETISPGYSIHTYLWHRQ
# modifications: imiglucerase
# Assays:
# [1] = molecular target: T1, rGBA (Homo sapiens, UniProt P04062, R534H); assay: Thermal stability of rGBA by tryptophan fluorescence decay; format: binding
# T1 sequence (P04062 40-536 R534H): B1 Lysosomal acid …
# [2] = molecular target: T1, rGBA; assay: Limited proteolysis of rGBA with trypsin; details: for rGBA remaining intact after tryptic digestion: 90 min of incubation with trypsin
# [3] = tested on: GBA L444P mutant; details: mice, oral administration; cited from earlier work
# [4] = tested on: wild-type and N370S GBA; assay: In situ treatment of fibroblasts with IFG 1 or fluoro 3 for 12 days; format: cell-based, human; details: wild-type and homozygous N370S GBA fibroblasts
# [5] = tested on: GBA; details: neutral pH; cited from earlier work
# [6] = molecular target: T2, wild-type GBA (Homo sapiens, UniProt P04062); assay: In situ stabilization of GBA in wild-type fibroblasts; format: cell-based; details: wild-type cells, 100 nM ABP 5 or 100 μM leupeptin, up to 12 days
# T2 sequence (P04062 40-536): B1 Lysosomal acid … with H495R
# Outline: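 Confluent wild-type skin fibroblasts were cultured 0–12 days with 100 nM red β-epoxide probe, 100 μM leupeptin, or both, with medium refreshed […]. Lysates were made in pH 6.5 phosphate/Triton with protease inhibitors. Without in situ probe, 10 μg protein was labeled 1 h at 37 °C with 100 nM green probe at pH 5.2. Analysis was SDS-PAGE fluorescence, Coomassie staining and anti-GBA (8E4) western blot, then densitometry.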
# [7] = molecular target: T1, rGBA; assay: Tryptophan emission fluorescence spectra of rGBA; details: λEX 295 nm, pH 7.4, free or in complex with inhibitor
# [8] = Thermal unfolding of free rGBA by circular dichroism; format: physicochemical; details: circular dichroism 222 nm
# [9] = Time-dependent decay of rGBA activity at 37 °C; format: physicochemical
Molecule,"increase of Tm of rGBA ([1]; pH 5.2, saturating inhibitor concentration)",rGBA remaining intact after tryptic digestion [2],increase of GBA L444P mutant activity [3],concentration at which stabilizing effect became evident [4],concentration of maximal stabilizing effect ([4]; highest concentration tested),increase in thermal stability of GBA [5],stabilization of GBA [6],"Tm of rGBA ([1]; pH 5.2, no inhibitor)",maximum emission of rGBA tryptophan fluorescence [7],apparent Tm ([8]; pH 5.2),apparent Tm ([8]; pH 7.4),"sensitivity of rGBA to tryptic digestion over 90 min ([2]; pH 5.2, trypsin/rGBA 1/10 (w/w))","rGBA degraded by trypsin within 60 min ([2]; pH 7.4, trypsin/rGBA 1/10 (w/w))","activity of rGBA over time ([9]; pH 5.2, 37 °C)","half-life of rGBA activity ([9]; pH 7.4, 37 °C, residual activity measured at pH 5.2)"
"OC[C@H]1CNC[C@@H](O)[C@@H]1O [IFG 1, isofagomine]",+5.6 °C,50%,up to 5 fold,greater than 10 μM,100 µM,8.7 °C,–,–,–,–,–,–,–,–,–
CC(=O)N[C@@H](CC(C)C)C(=O)N[C@@H](CC(C)C)C(=O)N[C@H](C=O)CCCNC(=N)N [leupeptin],–,–,–,–,–,–,about 3 fold,–,–,–,–,–,–,–,–
B1,–,~10%,–,–,–,–,–,55.2 °C,336.5 nm,61 °C,57 °C,shows resistance to tryptic digestion,about 40%,preserved,30 min
